Reference: ChEMBL document CHEMBL1955814, “Tailoring of integrin ligands: probing the charge capability of the metal ion-dependent adhesion site” (J Med Chem, 2012)
pIC50: −log10 of the molar value.

Target: Integrin alpha-IIb/beta-3 (Homo sapiens, UniProt P05106+P08514)
Assay: Displacement of extracellular matrix protein fibrinogen from human integrin alpha2bbeta3 after 1 hr by competitive ELISA
Assay type: protein-complex assay
Details: not given; call rule not given here
Outline: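 Plates coated overnight at 4 °C with 10 μg/mL fibrinogen in carbonate buffer pH 9.6, blocked with 1% BSA in Tris buffer containing 1 mM Ca2+, Mg2+ and Mn2+. Inhibitor (0.00013−10 μM final) plus 2.5 μg/mL final soluble human αIIbβ3 for 1 h at RT. Bound integrin detected with anti-CD41b and peroxidase secondary antibody, A450.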

Sequence of Integrin alpha-IIb/beta-3 (P05106 27-788 limits assumed): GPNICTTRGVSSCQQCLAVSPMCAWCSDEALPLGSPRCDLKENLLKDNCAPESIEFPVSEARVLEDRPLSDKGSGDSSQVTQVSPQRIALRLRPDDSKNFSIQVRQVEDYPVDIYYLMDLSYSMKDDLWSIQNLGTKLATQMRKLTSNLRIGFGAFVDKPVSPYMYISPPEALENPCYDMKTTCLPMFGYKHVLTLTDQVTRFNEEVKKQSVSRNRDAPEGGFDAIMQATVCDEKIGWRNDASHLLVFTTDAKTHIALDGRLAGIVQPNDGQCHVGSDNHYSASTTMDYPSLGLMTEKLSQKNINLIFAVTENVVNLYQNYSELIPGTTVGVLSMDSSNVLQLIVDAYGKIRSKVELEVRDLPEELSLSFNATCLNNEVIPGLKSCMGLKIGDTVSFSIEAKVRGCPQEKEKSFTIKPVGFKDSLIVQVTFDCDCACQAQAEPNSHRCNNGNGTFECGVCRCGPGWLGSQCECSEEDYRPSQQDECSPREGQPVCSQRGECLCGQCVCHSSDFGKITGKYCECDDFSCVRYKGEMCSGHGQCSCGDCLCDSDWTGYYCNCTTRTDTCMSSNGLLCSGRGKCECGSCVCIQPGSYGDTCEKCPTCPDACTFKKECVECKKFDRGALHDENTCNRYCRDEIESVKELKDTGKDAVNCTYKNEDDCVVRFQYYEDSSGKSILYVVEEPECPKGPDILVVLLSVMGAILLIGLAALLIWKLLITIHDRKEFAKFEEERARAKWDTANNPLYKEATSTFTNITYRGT
Sequence of Integrin alpha-IIb/beta-3 (P08514 32-887 limits assumed): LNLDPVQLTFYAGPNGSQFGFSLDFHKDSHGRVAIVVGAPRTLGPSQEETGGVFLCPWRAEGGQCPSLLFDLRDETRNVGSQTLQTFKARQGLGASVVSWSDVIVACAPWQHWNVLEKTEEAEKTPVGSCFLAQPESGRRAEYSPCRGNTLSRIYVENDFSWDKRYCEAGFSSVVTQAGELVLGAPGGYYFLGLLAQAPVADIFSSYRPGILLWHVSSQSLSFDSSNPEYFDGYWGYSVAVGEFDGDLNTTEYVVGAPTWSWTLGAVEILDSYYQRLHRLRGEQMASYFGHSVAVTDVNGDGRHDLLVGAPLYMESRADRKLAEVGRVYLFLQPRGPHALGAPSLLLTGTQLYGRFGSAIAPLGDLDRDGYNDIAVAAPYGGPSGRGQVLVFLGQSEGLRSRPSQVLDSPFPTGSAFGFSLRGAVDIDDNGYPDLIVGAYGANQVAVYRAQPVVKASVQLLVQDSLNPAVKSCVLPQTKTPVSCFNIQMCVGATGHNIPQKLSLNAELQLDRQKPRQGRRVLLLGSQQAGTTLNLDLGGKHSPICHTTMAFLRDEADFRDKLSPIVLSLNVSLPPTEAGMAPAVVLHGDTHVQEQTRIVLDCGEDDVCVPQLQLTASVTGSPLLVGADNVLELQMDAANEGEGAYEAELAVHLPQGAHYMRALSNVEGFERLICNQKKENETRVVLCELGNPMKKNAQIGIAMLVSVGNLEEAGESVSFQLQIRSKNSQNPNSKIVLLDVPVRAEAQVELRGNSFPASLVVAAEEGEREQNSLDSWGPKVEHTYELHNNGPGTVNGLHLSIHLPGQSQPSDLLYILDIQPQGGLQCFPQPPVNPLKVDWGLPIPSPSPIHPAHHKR
Sequence of Integrin alpha-IIb/beta-3 (P08514 891-1039 limits assumed): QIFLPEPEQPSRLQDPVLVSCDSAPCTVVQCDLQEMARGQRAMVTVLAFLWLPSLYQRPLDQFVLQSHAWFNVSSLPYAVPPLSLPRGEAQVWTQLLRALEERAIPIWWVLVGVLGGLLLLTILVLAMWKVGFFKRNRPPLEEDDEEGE

| IC50 | Compound |
| --- | --- |
| Not Active | COP(=O)(OC)[C@H](CNC(=O)c1ccc(OCCC2CCNCC2)cc1)NS(=O)(=O)c1ccccc1 |
| Not Active | COP(=O)(OC)[C@@H](CNC(=O)c1ccc(OCCC2CCNCC2)cc1)NS(=O)(=O)c1ccccc1 |

Same assay, conditions: read-out: IC50

| pIC50 | Compound |
| --- | --- |
| 8.92 | O=C(NC[C@H](NS(=O)(=O)c1ccccc1)[PH](=O)O)c1ccc(OCCC2CCNCC2)cc1 |
| 8.20 | O=C(NC[C@@H](NS(=O)(=O)c1ccccc1)[PH](=O)O)c1ccc(OCCC2CCNCC2)cc1 |
| 7.64 | O=C(NC[C@H](NS(=O)(=O)c1ccccc1)P(=O)(O)O)c1ccc(OCCC2CCNCC2)cc1 |
| 6.87 | O=C(NC[C@@H](NS(=O)(=O)c1ccccc1)P(=O)(O)O)c1ccc(OCCC2CCNCC2)cc1 |
| 8.48 | COP(=O)(O)[C@H](CNC(=O)c1ccc(OCCC2CCNCC2)cc1)NS(=O)(=O)c1ccccc1 |
| 5.94 | COP(=O)(O)[C@@H](CNC(=O)c1ccc(OCCC2CCNCC2)cc1)NS(=O)(=O)c1ccccc1 |
| 7.20 | O=C(NC[C@H](NS(=O)(=O)c1ccccc1)P(O)(O)=S)c1ccc(OCCC2CCNCC2)cc1 |
| 5.88 | O=C(NC[C@@H](NS(=O)(=O)c1ccccc1)P(O)(O)=S)c1ccc(OCCC2CCNCC2)cc1 |
| 8.36 | O=C(NC[C@@H](NS(=O)(=O)c1ccccc1)C(=O)O)c1ccc(OCCC2CCNCC2)cc1 |
| 9.09 | O=C(NC[C@H](NS(=O)(=O)c1ccccc1)C(=O)O)c1ccc(OCCC2CCNCC2)cc1 |

Tested on: not listed separately
Assay: Apparent permeability across human Caco2 cells after 30 to 150 mins
Assay type: ADME, cell-based
Details: Caco-2
Outline: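 Caco-2 monolayers, passage 52−60, grown 21−23 days on polycarbonate inserts (0.4 μm pores, 1.1 cm²) until TEER stable at 300−500 Ω cm². Apical-to-basolateral transport at 37 °C with shaking after 30 min buffer preincubation. Basolateral samples at 30, 60, 90, 120 and 150 min, replaced with fresh buffer. Mass balance done per compound.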

| Papp [×10⁻⁶ cm/s] | Compound |
| --- | --- |
| < 0.01 | O=C(NC[C@H](NS(=O)(=O)c1ccccc1)[PH](=O)O)c1ccc(OCCC2CCNCC2)cc1 |
| < 0.01 | O=C(NC[C@@H](NS(=O)(=O)c1ccccc1)[PH](=O)O)c1ccc(OCCC2CCNCC2)cc1 |
| < 0.01 | O=C(NC[C@H](NS(=O)(=O)c1ccccc1)P(=O)(O)O)c1ccc(OCCC2CCNCC2)cc1 |
| < 0.01 | O=C(NC[C@@H](NS(=O)(=O)c1ccccc1)P(=O)(O)O)c1ccc(OCCC2CCNCC2)cc1 |
| < 0.01 | COP(=O)(O)[C@H](CNC(=O)c1ccc(OCCC2CCNCC2)cc1)NS(=O)(=O)c1ccccc1 |
| 2.4 | OC[C@@H](O)[C@@H](O)[C@H](O)[C@H](O)CO [MANNITOL] |
| < 0.01 | CCCCS(=O)(=O)N[C@@H](Cc1ccc(OCCCCC2CCNCC2)cc1)C(=O)O [TIROFIBAN] |
